Results published in ChEMBL document CHEMBL1932989, “Dibasic biphenyl H3 receptor antagonists: Steric tolerance for a lipophilic side chain” (Eur J Med Chem, 2012).
Active and inactive are the calls of the source. No cut-off for these calls is given here.

Each compound was assayed against Histamine H1 receptor (Cavia porcellus) (UniProt P31389) (assay: Antagonist activity at histamine H1 receptor in guinea pig longitudinally mounted ileum assessed as […] up to 10 uM […]). Conditions: not given.
Assay type: functional, tissue-based

Chain of Histamine H1 receptor (Cavia porcellus) (P31389 whole entry): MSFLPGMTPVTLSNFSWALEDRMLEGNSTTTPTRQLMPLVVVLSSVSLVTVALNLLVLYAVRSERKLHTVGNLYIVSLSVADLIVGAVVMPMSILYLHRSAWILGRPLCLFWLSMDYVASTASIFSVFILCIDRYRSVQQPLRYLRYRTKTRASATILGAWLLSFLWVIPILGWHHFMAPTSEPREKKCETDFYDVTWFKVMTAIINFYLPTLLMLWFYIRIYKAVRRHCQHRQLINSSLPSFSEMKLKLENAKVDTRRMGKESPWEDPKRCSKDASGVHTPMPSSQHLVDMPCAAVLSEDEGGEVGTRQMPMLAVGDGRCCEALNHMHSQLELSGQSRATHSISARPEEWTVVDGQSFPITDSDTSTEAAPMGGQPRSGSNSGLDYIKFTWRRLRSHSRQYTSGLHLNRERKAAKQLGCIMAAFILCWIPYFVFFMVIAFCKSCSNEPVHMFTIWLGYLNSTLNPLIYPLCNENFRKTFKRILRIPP

Row | SMILES | Activity
1 | c1ccc(CC(c2ccc(-c3ccc(CN4CCCCC4)cc3)cc2)N2CCCCC2)cc1 (racemic) | inactive
2 | C[C@@H]1CCCN1Cc1ccc(-c2ccc(C(Cc3ccccc3)N3CCCCC3)cc2)cc1 (mixture of isomers) | inactive
3 | CN(C)C(Cc1ccccc1)c1ccc(-c2ccc(CN3CCCCC3)cc2)cc1 (racemic) | inactive
4 | CCCC[C@H](c1ccc(-c2ccc(CN3CCCCC3)cc2)cc1)N1CCC[C@H]1C | inactive
5 | CCCC[C@H](c1ccc(-c2ccc(CN3CCCCC3)cc2)cc1)N1CCCC[C@@H]1C | inactive
6 | CCCC[C@@H](c1ccc(-c2ccc(CN3CCCCC3)cc2)cc1)N1CCCC[C@@H]1C | inactive

Now from value to compound:

Row | Activity | SMILES
7 | inactive | COCCC[C@@H](c1ccc(-c2ccc(CN3CCCCC3)cc2)cc1)N1CCC[C@@H]1C
8 | inactive | COCCC[C@H](c1ccc(-c2ccc(CN3CCCCC3)cc2)cc1)N1CCC[C@@H]1C

Each compound was assayed against T1, Histamine H3 receptor (Homo sapiens, UniProt Q9Y5N1) (assay: Antagonist activity at human histamine H3 receptor expressed in human SK-N-MC cells assessed as inhibition of (R)-alpha-methylhistamine-induced effect after 6 hrs by beta-galactosidase reporter gene assay). Conditions: not given.
Assay type: functional, cell-based
In short: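 SK-N-MC cells expressing human H3 receptor and a β-galactosidase reporter; compounds (1 nM–10 µM) added 10 min before (R)-α-methylhistamine (0.1–100 nM), forskolin 5 µM added 5 min after compound. Incubated 6 h at 37 °C, cells lysed, chlorophenol red β-D-galactopyranoside colour read at 570 nm. Response as % agonist maximum; pKB by Furchgott equation, or pD2' by Van Rossum for non-surmountable antagonism; mean ± SEM.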

T1 sequence (Q9Y5N1 whole entry): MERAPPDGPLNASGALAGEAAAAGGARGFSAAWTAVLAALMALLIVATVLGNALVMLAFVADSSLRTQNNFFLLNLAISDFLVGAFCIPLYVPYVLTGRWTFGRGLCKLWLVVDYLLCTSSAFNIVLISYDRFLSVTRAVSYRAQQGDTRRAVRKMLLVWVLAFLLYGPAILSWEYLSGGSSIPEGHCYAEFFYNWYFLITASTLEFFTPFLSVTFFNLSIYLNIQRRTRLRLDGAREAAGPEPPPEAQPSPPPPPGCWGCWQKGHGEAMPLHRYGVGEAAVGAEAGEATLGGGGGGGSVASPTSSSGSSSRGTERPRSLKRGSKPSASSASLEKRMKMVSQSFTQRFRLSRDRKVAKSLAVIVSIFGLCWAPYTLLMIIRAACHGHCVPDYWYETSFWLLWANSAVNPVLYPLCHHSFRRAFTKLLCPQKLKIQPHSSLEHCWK

Row | SMILES | pKb
9 | c1cc(-c2ccc(CN3CCCCC3)cc2)ccc1CN1CCCCC1 | 8.77
10 | c1ccc(CC(c2ccc(-c3ccc(CN4CCCCC4)cc3)cc2)N2CCCCC2)cc1 (racemic) | 8.3
11 | C[C@@H]1CCCN1Cc1ccc(-c2ccc(C(Cc3ccccc3)N3CCCCC3)cc2)cc1 (mixture of isomers) | 8.87
12 | CN(C)C(Cc1ccccc1)c1ccc(-c2ccc(CN3CCCCC3)cc2)cc1 (racemic) | 7.56
13 | CCCC[C@H](c1ccc(-c2ccc(CN3CCCCC3)cc2)cc1)N1CCC[C@H]1C | 8.8
14 | CCCC[C@H](c1ccc(-c2ccc(CN3CCCCC3)cc2)cc1)N1CCCC[C@@H]1C | 8.91
15 | CCCC[C@@H](c1ccc(-c2ccc(CN3CCCCC3)cc2)cc1)N1CCCC[C@@H]1C | 8.94

Next, values leading:

Row | pKb | SMILES
16 | 10 | COCCC[C@@H](c1ccc(-c2ccc(CN3CCCCC3)cc2)cc1)N1CCC[C@@H]1C
17 | 9.64 | COCCC[C@H](c1ccc(-c2ccc(CN3CCCCC3)cc2)cc1)N1CCC[C@@H]1C

These compounds were tested against Histamine H2 receptor (Cavia porcellus) (UniProt P47747) (assay: not given). Conditions: Ileum.
Chain of Histamine H2 receptor (Cavia porcellus) (P47747 whole entry): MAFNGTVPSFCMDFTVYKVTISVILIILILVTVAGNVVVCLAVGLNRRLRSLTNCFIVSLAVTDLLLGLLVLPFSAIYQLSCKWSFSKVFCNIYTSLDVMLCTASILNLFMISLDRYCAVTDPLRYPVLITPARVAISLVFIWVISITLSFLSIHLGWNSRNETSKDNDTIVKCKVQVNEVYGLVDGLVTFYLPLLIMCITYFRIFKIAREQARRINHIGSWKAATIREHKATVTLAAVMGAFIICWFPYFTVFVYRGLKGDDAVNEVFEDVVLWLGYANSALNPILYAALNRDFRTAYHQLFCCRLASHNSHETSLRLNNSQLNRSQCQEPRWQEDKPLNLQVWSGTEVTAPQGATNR

Row | pKb | SMILES
18 | 5.13 | CCCC[C@H](c1ccc(-c2ccc(CN3CCCCC3)cc2)cc1)N1CCC[C@H]1C

What follows are compounds tested against Histamine H3 receptor (Rattus norvegicus, UniProt Q9QYN8) (assay: Displacement of [3H]RAMHA from rat histamine H3 receptor in rat cerebral cortex membranes). Conditions: not given.
Assay type: cell membranes, Membrane
In short: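 Rat brain membranes (Kilpatrick method) incubated 45 min with 0.5 nM [3H]-(R)-α-methylhistamine and compound (0.03 nM–10 μM) in 50 mM Tris–HCl pH 7.4, 50 mM NaCl, 0.5 mM EDTA. Vacuum filtration, two ice-cold buffer rinses. Nonspecific binding with 10 μM thioperamide. pIC50 converted to pKi via Cheng–Prusoff; means ± SEM.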

Chain of Histamine H3 receptor (Rattus norvegicus, UniProt Q9QYN8) (Q9QYN8 whole entry): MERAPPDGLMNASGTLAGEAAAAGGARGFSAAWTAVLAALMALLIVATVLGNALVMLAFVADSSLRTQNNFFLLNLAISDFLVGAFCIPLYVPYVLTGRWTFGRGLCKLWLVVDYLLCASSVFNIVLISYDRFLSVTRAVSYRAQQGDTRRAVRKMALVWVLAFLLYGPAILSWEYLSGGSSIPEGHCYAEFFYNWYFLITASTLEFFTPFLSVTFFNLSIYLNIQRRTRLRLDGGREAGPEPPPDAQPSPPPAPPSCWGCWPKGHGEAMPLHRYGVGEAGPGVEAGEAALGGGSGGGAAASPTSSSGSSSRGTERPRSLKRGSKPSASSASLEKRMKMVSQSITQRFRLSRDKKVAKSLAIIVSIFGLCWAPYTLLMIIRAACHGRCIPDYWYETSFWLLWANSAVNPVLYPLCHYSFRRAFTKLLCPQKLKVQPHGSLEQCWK

Row | SMILES | Ki [µM]
19 | CCCCC(c1ccc(-c2ccc(C)cc2)cc1)N1CCCCC1 (racemic) | 43.7
20 | c1ccc(CC(c2ccc(-c3ccc(CN4CCCCC4)cc3)cc2)N2CCCCC2)cc1 (racemic) | 0.112
21 | C[C@@H]1CCCN1Cc1ccc(-c2ccc(C(Cc3ccccc3)N3CCCCC3)cc2)cc1 (mixture of isomers) | 0.0295
22 | CN(C)C(Cc1ccccc1)c1ccc(-c2ccc(CN3CCCCC3)cc2)cc1 (racemic) | 0.0302
23 | CCCC[C@H](c1ccc(-c2ccc(CN3CCCCC3)cc2)cc1)N1CCC[C@H]1C | 0.0126
24 | CCCC[C@H](c1ccc(-c2ccc(CN3CCCCC3)cc2)cc1)N1CCCC[C@@H]1C | 0.0263
25 | CCCC[C@@H](c1ccc(-c2ccc(CN3CCCCC3)cc2)cc1)N1CCCC[C@@H]1C | 0.0263

Second part, the compound after the results:

Row | Ki [µM] | SMILES
26 | 60.3 | CCCCCc1ccc(-c2ccc(CN3CCCCC3)cc2)cc1
27 | 0.00178 | COCCC[C@@H](c1ccc(-c2ccc(CN3CCCCC3)cc2)cc1)N1CCC[C@@H]1C
28 | 0.00148 | COCCC[C@H](c1ccc(-c2ccc(CN3CCCCC3)cc2)cc1)N1CCC[C@@H]1C

The compounds below were run against Histamine H4 receptor (Homo sapiens, UniProt Q9H3N8) (assay: Displacement of [3H]histamine from human histamine H4 receptor expressed in GPCR97 transfected human SK-N-MC cells). Conditions: not given.
Assay type: cell-based
In short: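 Membranes of SK-N-MC cells stably expressing human H4, 60 min at room temperature with 10 nM [3H]-histamine, competitor 0.01 nM–10 μM. Filtration with two ice-cold Tris–HCl/EDTA washes. 10 μM histamine defined nonspecific binding. pKi derived from pIC50 by Cheng–Prusoff.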

Row | SMILES | Ki [µM]
29 | CCCCC(c1ccc(-c2ccc(C)cc2)cc1)N1CCCCC1 (racemic) | ≥ 31.6
30 | c1ccc(CC(c2ccc(-c3ccc(CN4CCCCC4)cc3)cc2)N2CCCCC2)cc1 (racemic) | ≥ 31.6
31 | C[C@@H]1CCCN1Cc1ccc(-c2ccc(C(Cc3ccccc3)N3CCCCC3)cc2)cc1 (mixture of isomers) | ≥ 31.6
32 | CN(C)C(Cc1ccccc1)c1ccc(-c2ccc(CN3CCCCC3)cc2)cc1 (racemic) | ≥ 31.6
33 | CCCC[C@H](c1ccc(-c2ccc(CN3CCCCC3)cc2)cc1)N1CCC[C@H]1C | ≥ 31.6
34 | CCCC[C@H](c1ccc(-c2ccc(CN3CCCCC3)cc2)cc1)N1CCCC[C@@H]1C | ≥ 31.6
35 | CCCC[C@@H](c1ccc(-c2ccc(CN3CCCCC3)cc2)cc1)N1CCCC[C@@H]1C | ≥ 31.6

The remaining lines, values ahead:

Row | Ki [µM] | SMILES
36 | ≥ 31.6 | CCCCCc1ccc(-c2ccc(CN3CCCCC3)cc2)cc1
37 | ≥ 31.6 | COCCC[C@@H](c1ccc(-c2ccc(CN3CCCCC3)cc2)cc1)N1CCC[C@@H]1C
38 | ≥ 31.6 | COCCC[C@H](c1ccc(-c2ccc(CN3CCCCC3)cc2)cc1)N1CCC[C@@H]1C

Each compound was assayed against T1, Histamine H3 receptor (assay: Displacement of [3H]RAMHA from human histamine H3 receptor expressed in GPCR97 transfected human SK-N-MC cells). Conditions: not given.
Assay type: cell-based
In short: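 SK-N-MC cell membranes stably expressing human H3; 60 min at room temperature with 0.5 nM [3H]-(R)-α-methylhistamine, competitor 0.01 nM–10 μM. Filtration, two washes with ice-cold 50 mM Tris–HCl/5 mM EDTA. Nonspecific binding with 10 μM histamine. pIC50 from displacement curves converted to pKi by Cheng–Prusoff; means ± SEM.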

Row | SMILES | Ki [µM]
39 | CCCCC(c1ccc(-c2ccc(C)cc2)cc1)N1CCCCC1 (racemic) | 13.5
40 | c1ccc(CC(c2ccc(-c3ccc(CN4CCCCC4)cc3)cc2)N2CCCCC2)cc1 (racemic) | 0.0191
41 | C[C@@H]1CCCN1Cc1ccc(-c2ccc(C(Cc3ccccc3)N3CCCCC3)cc2)cc1 (mixture of isomers) | 0.00562
42 | CN(C)C(Cc1ccccc1)c1ccc(-c2ccc(CN3CCCCC3)cc2)cc1 (racemic) | 0.0166
43 | CCCC[C@H](c1ccc(-c2ccc(CN3CCCCC3)cc2)cc1)N1CCC[C@H]1C | 0.00245
44 | CCCC[C@H](c1ccc(-c2ccc(CN3CCCCC3)cc2)cc1)N1CCCC[C@@H]1C | 0.00302
45 | CCCC[C@@H](c1ccc(-c2ccc(CN3CCCCC3)cc2)cc1)N1CCCC[C@@H]1C | 0.00245

Continued, values first:

Row | Ki [µM] | SMILES
46 | 12.9 | CCCCCc1ccc(-c2ccc(CN3CCCCC3)cc2)cc1
47 | 0.000871 | COCCC[C@@H](c1ccc(-c2ccc(CN3CCCCC3)cc2)cc1)N1CCC[C@@H]1C
48 | 0.002 | COCCC[C@H](c1ccc(-c2ccc(CN3CCCCC3)cc2)cc1)N1CCC[C@@H]1C

What follows are compounds tested against Histamine H2 receptor (Cavia porcellus) (UniProt P47747) (assay: Antagonist activity at histamine H2 receptor in guinea pig spontaneously beating isolated atria assessed as changes in rate of spontaneous beating at 1 uM by cardiotachograph analysis). Conditions: not given.

Row | SMILES | Activity
49 | CCCCC(c1ccc(-c2ccc(C)cc2)cc1)N1CCCCC1 (racemic) | inactive
50 | c1ccc(CC(c2ccc(-c3ccc(CN4CCCCC4)cc3)cc2)N2CCCCC2)cc1 (racemic) | inactive
51 | C[C@@H]1CCCN1Cc1ccc(-c2ccc(C(Cc3ccccc3)N3CCCCC3)cc2)cc1 (mixture of isomers) | inactive
52 | CN(C)C(Cc1ccccc1)c1ccc(-c2ccc(CN3CCCCC3)cc2)cc1 (racemic) | inactive
53 | CCCC[C@H](c1ccc(-c2ccc(CN3CCCCC3)cc2)cc1)N1CCCC[C@@H]1C | inactive
54 | CCCC[C@@H](c1ccc(-c2ccc(CN3CCCCC3)cc2)cc1)N1CCCC[C@@H]1C | inactive

Second part, the compound after the results:

Row | Activity | SMILES
55 | inactive | CCCCCc1ccc(-c2ccc(CN3CCCCC3)cc2)cc1
56 | inactive | COCCC[C@@H](c1ccc(-c2ccc(CN3CCCCC3)cc2)cc1)N1CCC[C@@H]1C
57 | inactive | COCCC[C@H](c1ccc(-c2ccc(CN3CCCCC3)cc2)cc1)N1CCC[C@@H]1C
